Plk1 PBD FP: Plk1 polo box domain binding inhibitors, primary screen, biochemical, fluorescence polarization; Serine/threonine-protein kinase PLK1 (Homo sapiens), P53350; Plk1 PBD phosphopeptide binding; inhibition, %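 (tested at about 20 µM)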; 97,000 tested, 0.13% active; in the data active = inhibition above about 34%, passing the limit was not always enough
HIV Rev-RRE inh: HIV-1 Rev-RRE binding inhibitors, primary screen, biochemical, FRET, protein-RNA interaction. P05866. Rev peptide-RRE RNA binding. inhibition, % at 8 µM. 97,000 tested, 0.79% active;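 active = inhibition above the screen-wide mean plus 3 SD, cut at about 35% in these data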
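Test system: Cy5-tagged RRE RNA duplex with fluorescein-tagged Rev peptide | Read-out: % inhibition of FRET ratio versus controls | Probe or stimulus: Labelled Rev peptide | Incubation: 5 min RNA-compound premix plus 15 min binding step, 25 °C | Technique: FRET fluorescence readout | Benchmarks: DMSO low control, neomycin B high control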
PLK1 kinase inh: human PLK1 kinase inhibitors, primary screen, biochemical, TR-FRET | AID 619, 2007 | recombinant PLK1 kinase, TR-FRET peptide phosphorylation | 97,000 tested, 0.53% active | Serine/threonine-protein kinase PLK1 (Homo sapiens), P53350 | inhibition, % at 10 µM;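 active = inhibition of 50% or more in the single-concentration screen; inactive = inhibition below 50%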
PostGolgi yeast: phenotypic screen on post-Golgi transport, primary screen; post-Golgi transport phenotypic cell assay; inhibition, % at 10 µM; 98,000 tested, 0.9% active;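 also: yeast cells grown in 1536-well plates; yeast grown about 18 h at 30C before absorbance read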
PostGolgi ctrl: growth inhibition of yeast control strain, primary screen, counter-screen for post-Golgi transport modulator project | efflux-deficient yeast background strain, growth absorbance A615, 16 h | AID 738, 2007 | 98,000 tested, 5% active | inhibition, % at 10 µM
EphB4 antag: EphB4-ephrin-B2 interaction antagonists, primary screen, biochemical, TNYL-RAW peptide probe, fluorescence polarization. AID 720, 2007. 97,000 tested, 0.15% active. inhibition, % at 7 µM. EphB4 LBD / TNYL-RAW-Alexa532 peptide;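 active = inhibition above the screen-wide mean inhibition plus 3 SD, cut at about 15% in these data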
Of the large screens only hits and unclear results are named; the others gave an inactive call; [ ] = remark or other dose. A selection: hits, their analogues and other compounds. The true share with any hit is near 6.4%. Rule as the data show it, unless noted: active = inhibition above about 30%; inactive = the rest.

O=C(c1cc2ccccc2o1)N1CCN(c2ccccc2Cl)CC1	PostGolgi ctrl 39.9
CCOC(=O)C1CSC(CC(=O)Nc2ccc(Cl)cc2)C(=O)N1 (centres undefined)	none
CC1(C(=O)c2ccccc2)C2c3c(ccc4ccccc34)OC(=O)C21C(=O)N1CCOCC1 (centres undefined)	PostGolgi ctrl 46
c1ccc(-c2ccc(-c3cn4c(n3)CCC4)cc2)cc1	PostGolgi ctrl 32.7
[O-][n+]1c2c(c3c4non(O)c4ccc31)CCCC2	PostGolgi yeast 31.2, PostGolgi ctrl 81.7
CC(C)Sc1nc2sc3c(c2c2nnc(SCC(=O)NCc4ccco4)n12)CCCC3	none
CC(=O)c1c(C)nc2ccc(Cl)cn12	none
COC(=O)C1(c2ccccc2)NC(c2cccs2)C2C(=O)N(c3ccccc3)C(=O)C21 (centres undefined)	none (no result: PostGolgi yeast, PostGolgi ctrl)
CCOC(=O)c1ccc(NC(=O)CC2OCCN(CC)C2=O)cc1 (centres undefined)	PostGolgi ctrl 35.0
N#C/C(=C\Nc1ccc2c(c1)OCCO2)c1nc2ccccc2[nH]1	none
CC(C)(C)NC(=O)c1ccc(COc2ccccc2Br)o1	PostGolgi ctrl 33
Cc1c(Br)c([N+](=O)[O-])nn1C(C)C(=O)Nc1c(C)n(C)n(-c2ccccc2)c1=O (centres undefined)	none
O=C(CSc1nnc2c3ccccc3c3ccccc3c2n1)Nc1ccccc1	PostGolgi ctrl 45
CCN(CCCNC(=O)CC(C(=O)N1CCc2ccccc21)n1ccnc1)c1ccccc1 (centres undefined)	none
Cc1cc(C)n2nc(SCC(=O)Nc3c(C)n(C)n(-c4ccccc4)c3=O)nc2n1	none
COc1ccc(-c2cn3c(n2)CCC3)cc1	none
CC1=C(C(=O)OCCOC(C)C)C(c2cc3c(cc2Br)OCO3)CC(=O)N1 (centres undefined)	PostGolgi ctrl 32
COc1ccc(NC(=O)CSc2nc3c(c(-c4cccs4)c2C#N)CN(C)CC3)cc1OC	HIV Rev-RRE inh 63.1
COc1ccc(C(C)(C)C)cc1NC(=O)Nc1ccc2c(c1)OCO2	PostGolgi ctrl 71.2
Cc1sc(NC(=O)CSc2nnc(-c3ccccc3)o2)c(C#N)c1C	PostGolgi ctrl 46
CN(C(=O)c1cnc(N2CCN(c3ncccn3)CC2)c2ccccc12)c1ccc(Cl)cc1	PostGolgi ctrl 73.3
COc1ccccc1NC(=O)CN1CCN(CC(=O)Nc2ccc(Cl)c(C(F)(F)F)c2)CC1	PostGolgi ctrl 82
Cc1noc(C)c1CSCC(=O)N1CCN(c2ccc([N+](=O)[O-])cc2)CC1	none
COc1ccccc1NC(=O)CSc1nnc(-c2ccccc2)o1	PLK1 kinase inh 58
O=C(CSc1ncnc2c1nnn2-c1ccc(F)cc1)N1CCN(c2ccccc2)CC1	none (no result: PostGolgi yeast, PostGolgi ctrl)
CN(CCC(=O)Nc1ccc(Br)cc1)Cc1ccccc1	none
Cc1cc2cc(CCNC(=O)c3ccc(Br)o3)c(=O)[nH]c2cc1C	PostGolgi ctrl 101.7
Cc1ccccc1OCC(O)Cn1c2ccccc2c2ccccc21 (centres undefined)	PostGolgi ctrl 38.5
CCOC(=O)[C@@H]1CCNC[C@@H]1c1ccccc1	HIV Rev-RRE inh 141[fluorescence artefact?]
CCN(CC)C(NC(=O)Cc1ccccc1)C(Cl)(Cl)Cl (centres undefined)	none
Cc1noc(C)c1CSc1ncnc2ccccc12	none
CCOC(=O)c1cc(-c2nnc(-c3ccc(Oc4ccccc4)cc3)o2)c(C)nc1C	none
O=C(NC(NC(=S)Nc1cccc(Cl)c1)C(Cl)(Cl)Cl)OCc1ccccc1 (centres undefined)	none
CCCC1COC(Cn2cncn2)(c2ccc(C)cc2)O1 (centres undefined)	PostGolgi yeast 101, PostGolgi ctrl 93
OCCn1c(Cl)nc2ccccc21	none (no result: PostGolgi yeast, PostGolgi ctrl)
CCCc1cc(-c2nc(N)ncc2-c2ccc3c(c2)OCCCO3)c(O)cc1OC	PostGolgi ctrl 40.3
CCOC(=O)c1oc2ccccc2c1NC(=O)c1cccc(OC)c1OC	PostGolgi ctrl 46.2
CNc1nc(C)c(C(=O)OCc2ccccc2)s1	none

Compound activity (PubChem BioAssay)
